In ChEMBL document CHEMBL1154334, “Effect of the structure of adenosine mimic of bisubstrate-analog inhibitors on their activity towards basophilic protein kinases” (Bioorg Med Chem Lett, 2009):

Tests used:
[1] = biological target: Rho-associated protein kinase 2 (Homo sapiens, UniProt O75116); experiment: Displacement of ARC583 from ROCK2
[2] = biological target: RAC-gamma serine/threonine-protein kinase (Homo sapiens, UniProt Q9Y243); experiment: Inhibition of PKBgamma in presence of 100 uM ATP
Sequence of RAC-gamma serine/threonine-protein kinase (Q9Y243 whole entry): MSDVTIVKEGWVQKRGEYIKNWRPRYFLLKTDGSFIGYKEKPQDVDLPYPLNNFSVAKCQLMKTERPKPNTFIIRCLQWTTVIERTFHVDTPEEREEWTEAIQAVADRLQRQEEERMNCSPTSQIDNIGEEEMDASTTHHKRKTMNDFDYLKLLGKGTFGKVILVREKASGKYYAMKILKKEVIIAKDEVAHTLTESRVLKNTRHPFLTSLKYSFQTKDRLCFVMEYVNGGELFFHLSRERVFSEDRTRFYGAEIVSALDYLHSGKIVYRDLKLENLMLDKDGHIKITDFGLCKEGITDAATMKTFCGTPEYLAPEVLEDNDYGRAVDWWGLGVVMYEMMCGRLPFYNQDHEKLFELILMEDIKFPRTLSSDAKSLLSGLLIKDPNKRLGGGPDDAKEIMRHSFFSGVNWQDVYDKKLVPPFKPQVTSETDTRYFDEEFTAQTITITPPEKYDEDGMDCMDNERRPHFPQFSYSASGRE
How it was run: (§1)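 Kinetic phosphorylation assays with PKA catalytic subunit (PKAc) or PKB catalytic subunit (PKBc) at fixed ATP. ATP Km values taken as 20 for PKAc and 100 for PKBc.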

[3] = biological target: T1, cAMP-dependent protein kinase catalytic subunit alpha (Homo sapiens, UniProt P17612); experiment: Inhibition of PKACalpha in presence of […]
[4] = biological target: T1, cAMP-dependent protein kinase catalytic subunit alpha; experiment: Inhibition of PKACalpha in presence of 100 uM ATP; how it was run: as §1

Sequence of Rho-associated protein kinase 2 (O75116 whole entry): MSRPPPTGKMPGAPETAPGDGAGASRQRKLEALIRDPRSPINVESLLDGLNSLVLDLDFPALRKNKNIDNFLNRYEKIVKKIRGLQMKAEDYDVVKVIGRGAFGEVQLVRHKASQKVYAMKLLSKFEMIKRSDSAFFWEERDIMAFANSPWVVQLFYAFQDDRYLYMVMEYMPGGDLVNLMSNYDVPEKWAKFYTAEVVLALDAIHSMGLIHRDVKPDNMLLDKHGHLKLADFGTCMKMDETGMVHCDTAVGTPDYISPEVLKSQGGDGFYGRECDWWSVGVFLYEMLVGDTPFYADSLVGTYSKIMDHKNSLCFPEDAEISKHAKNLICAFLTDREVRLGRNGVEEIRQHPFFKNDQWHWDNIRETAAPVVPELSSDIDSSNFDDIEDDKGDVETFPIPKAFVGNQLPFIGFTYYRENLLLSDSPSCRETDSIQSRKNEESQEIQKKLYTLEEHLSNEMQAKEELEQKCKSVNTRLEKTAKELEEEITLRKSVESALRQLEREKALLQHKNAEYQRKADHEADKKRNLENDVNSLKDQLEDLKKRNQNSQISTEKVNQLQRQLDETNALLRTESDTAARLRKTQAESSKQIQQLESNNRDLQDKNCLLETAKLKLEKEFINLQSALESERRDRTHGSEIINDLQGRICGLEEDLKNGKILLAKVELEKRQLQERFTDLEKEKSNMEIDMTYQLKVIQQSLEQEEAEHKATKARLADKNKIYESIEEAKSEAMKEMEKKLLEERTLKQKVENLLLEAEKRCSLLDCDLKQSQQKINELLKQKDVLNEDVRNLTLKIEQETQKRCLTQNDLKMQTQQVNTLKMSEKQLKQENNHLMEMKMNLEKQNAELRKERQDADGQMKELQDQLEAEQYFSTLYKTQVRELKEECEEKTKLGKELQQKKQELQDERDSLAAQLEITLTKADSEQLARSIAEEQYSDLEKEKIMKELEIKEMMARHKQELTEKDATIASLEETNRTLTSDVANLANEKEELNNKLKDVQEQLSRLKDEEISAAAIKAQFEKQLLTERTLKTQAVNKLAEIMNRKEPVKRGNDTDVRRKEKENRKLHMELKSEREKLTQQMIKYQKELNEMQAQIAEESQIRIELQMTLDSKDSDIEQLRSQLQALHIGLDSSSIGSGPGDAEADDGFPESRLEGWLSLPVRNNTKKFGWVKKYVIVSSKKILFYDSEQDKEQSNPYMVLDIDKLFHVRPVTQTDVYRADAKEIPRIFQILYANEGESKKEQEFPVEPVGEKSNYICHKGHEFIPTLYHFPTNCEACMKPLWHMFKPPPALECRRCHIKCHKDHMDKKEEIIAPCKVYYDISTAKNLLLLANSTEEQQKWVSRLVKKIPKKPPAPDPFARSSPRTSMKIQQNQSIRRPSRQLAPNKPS

Question: `N=C(N)NCCC[C@@H](NC(=O)[C@@H](CCCNC(=N)N)NC(=O)CCCCCNC(=O)[C@@H](CCCCN)NC(=O)CCCCCNC(=O)c1ccc(-c2ccnc(N)n2)s1)C(N)=O` was tested. Which Kd [1] did it give?
Answer: < 0.003 µM

Question: And the IC50 [2]?
Answer: 0.27 µM

Question: What about the IC50 [3] of the same compound?
Answer: 0.082 µM

Question: What does the source list for `NCCCC[C@@H](NC(=O)CCCCCNC(=O)c1ccccc1)C(=O)NCCCCCC(=O)N[C@H](CCCN=C(N)N)C(=O)N[C@H](CCCN=C(N)N)C(N)=O`?
Answer: Kd [1]: 8 µM; IC50 [2]: 360 µM; IC50 ([4]; read-out: IC50): 183 µM

Question: For `CC(=O)NCCCCCC(=O)N[C@H](CCCCN)C(=O)NCCCCCC(=O)N[C@H](CCCNC(=N)N)C(=O)N[C@H](CCCNC(=N)N)C(N)=O`, which Kd [1] is on record?
Answer: 123 µM

Question: What about the IC50 [2] of the same compound?
Answer: > 2000 µM

Question: And the IC50 [4]?
Answer: Not Active
